Experimental data as given in publication PMC4506969 (International Journal for Parasitology: Drugs and Drug …, 2015).
Several values for one entry are separate records, joined by “and”; a condition that tells them apart may be missing. Equal entries are not always repeated. Where two headings read alike, the source gives them in different places.

How the values were obtained:
HEK293 cells = assay: HEK293 cytotoxicity assay; assay type: cell-based; settings: read-out: Mammalian cell IC50 HEK 293
recombinant PfHDAC1 = molecular target: T1, recombinant PfHDAC1 (Plasmodium falciparum, UniProt Q7K6A1); assay: Deacetylase activity assay, recombinant PfHDAC1; assay type: biochemical; settings: mean (±SD) of two independent assays; for inhibition at 1 µM: read-out: PfHDAC1 % inhibition at 1 μM, 1 μM
T1 sequence (Q7K6A1 1-449): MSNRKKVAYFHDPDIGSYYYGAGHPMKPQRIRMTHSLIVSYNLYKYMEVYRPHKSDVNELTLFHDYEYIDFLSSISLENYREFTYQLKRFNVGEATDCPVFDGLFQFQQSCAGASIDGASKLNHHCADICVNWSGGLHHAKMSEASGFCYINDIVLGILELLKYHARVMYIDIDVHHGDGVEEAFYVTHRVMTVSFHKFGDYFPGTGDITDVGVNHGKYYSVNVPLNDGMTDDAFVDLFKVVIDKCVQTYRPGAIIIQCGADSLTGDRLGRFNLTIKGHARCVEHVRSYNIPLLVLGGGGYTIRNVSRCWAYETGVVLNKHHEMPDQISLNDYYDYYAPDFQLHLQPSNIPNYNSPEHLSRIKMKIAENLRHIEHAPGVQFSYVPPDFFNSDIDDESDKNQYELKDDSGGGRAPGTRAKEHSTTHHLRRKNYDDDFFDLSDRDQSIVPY
In short: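 Recombinant PfHDAC1 (32 ng/ml) was incubated with test compound or control at 1 μM, or with vehicle (0.5% DMSO). Ac-RGK(Ac)-AMC fluorogenic substrate was added for 1 h at 37 °C, then activator solution for 10 min at room temperature. Fluorescence (ex 350–380/em 440–460 nm) was read within 60 min. Percent inhibition was calculated versus DMSO controls from two independent assays, each in duplicate.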

[1] = system: T. b. brucei 427 bloodstream trypanosomes; assay: T. b. brucei growth inhibition assay; assay type: cell-based, Trypanosoma brucei brucei; settings: for IC50: read-out: T. b. brucei IC50; for IC90: in Homo sapiens, read-out: T. b. brucei IC90; for T. b. brucei SI (Selectivity Index): mammalian cell IC50/T. brucei IC50
[2] = system: asexual-stage P. falciparum; assay: P. falciparum asexual-stage growth inhibition, line not specified or both lines; assay type: cell-based, Plasmodium falciparum; settings: for IC50 / IC90: Plasmodium falciparum; for IC50: 3D7|DD2, read-out: IC50 against 3D7 and Dd2 P. falciparum lines; for IC90: in Homo sapiens, read-out: P. falciparum IC90; for P. falciparum SI (Selectivity Index): mammalian cell IC50/P. falciparum IC50, larger values indicate greater parasite selectivity
P. falciparum 3D7 = assay: microbe, parasite or virus in culture; assay type: cell-based; settings: Plasmodium falciparum, 3D7, read-out: P. falciparum IC50 3D7
[3] = system: Neonatal foreskin fibroblast (NFF) cells; assay: NFF cytotoxicity assay; assay type: cell-based; settings: Homo sapiens, 72 h, read-out: Mammalian cell IC50 NFF
T. b. brucei = settings: read-out: T. b. brucei growth IC50; ref Carrillo et al., 2015; cited from earlier work
[4] = system: tetra-acetylated histone H4 in P. falciparum 3D7 trophozoites; assay: Protein hyperacetylation assay, Western blot, anti-tetra-acetyl histone H4; assay type: cell-based, Plasmodium falciparum; settings: 3× IC50, 3 h; for Hyperacetylation, anti-(tetra) acetyl H4 antibody (words): vs vehicle control
In short: (§1)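 Synchronous trophozoite-stage 3D7-infected erythrocytes (3–5% parasitemia, 5% haematocrit) were exposed for 3 h, with controls of 0.05% DMSO vehicle, chloroquine and a reference HDAC inhibitor. Lysis used 0.15% saponin, then PBS washes, SDS-PAGE and PVDF blotting. Rabbit primaries ran overnight at 4 °C: tetra-acetyl H4 1:2000, H3K9 1:1000, H3 N-terminus 1:500. Membranes were stripped at pH 2 and reprobed with anti-RAP2. Densitometry was RAP2-normalised and expressed as fold change vs vehicle (=1).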

P. falciparum Dd2 = assay: P. falciparum growth inhibition assay, [3H] hypoxanthine incorporation, Dd2 line; assay type: cell-based; settings: Plasmodium falciparum, DD2, read-out: P. falciparum IC50 Dd2
[5] = system: acetyl histone H3 lysine 9 in P. falciparum 3D7 trophozoites; assay: Protein hyperacetylation assay, Western blot, anti-acetyl histone H3 lysine 9; assay type: cell-based, Plasmodium falciparum; settings: 3× IC50, 3 h
In short: as §1

[6] = system: sexual stage P. falciparum gametocytes; settings: ref Sun et al., 2014, cited from earlier work; for IC50: read-out: Sexual stage P. falciparum gametocytes IC50
[7] = system: acetyl histone H3 N-terminus in P. falciparum 3D7 trophozoites; assay: Protein hyperacetylation assay, Western blot, anti-acetyl histone H3 N-terminus; assay type: cell-based, Plasmodium falciparum; settings: 3× IC50, 3 h
In short: as §1

P. falciparum = settings: read-out: P. falciparum in vitro growth IC50; ref Patel et al., 2009; cited from earlier work
[8] = HEK293 cytotoxicity assay; assay type: cell-based; settings: human, HEK293 cells
late stage gametocytes = settings: read-out: Late stage gametocytes IC50; ref Trenholme et al., 2014; cited from earlier work
early stage gametocytes = settings: read-out: Early stage gametocytes IC50; ref Trenholme et al., 2014; cited from earlier work

SMILES	IC50 (HEK293 cells; Homo sapiens, HEK293, 48 h) [nM]	inhibition at 1 µM (recombinant PfHDAC1) [%]	Times less active against T.b. brucei than P. falciparum [1] [times]	IC50 ([1]; Trypanosoma brucei, 48 h) [nM]	IC90 ([1]; Trypanosoma brucei) [nM]	T. b. brucei SI (Selectivity Index) [1]	IC90 [2] [nM]	P. falciparum SI (Selectivity Index) [2]	IC50 (P. falciparum 3D7) [nM]	IC50 [3] [nM]	Hyperacetylation, anti-(tetra) acetyl H4 antibody (words) [4]	IC50 (P. falciparum Dd2) [nM]	also measured
O=C(/C=C/c1cccc(S(=O)(=O)Nc2ccccc2)c1)NO [Belinostat, belinostat]	1420	78.5 ± 4.7	~100	2610	3640	<1	120	11–40	60	2370	caused hyperacetylation	130	IC50 [2]: < 200 nM; IC50 (T. b. brucei): 2200 nM; Fold increase in acetylation signal, anti-(tetra) acetyl H4 antibody ([4]; relative density vs DMSO control, normalised to RAP2): > 1.3 fold
CCN(CC)CCCC(C)Nc1ccnc2cc(Cl)ccc12 (stereo not drawn) [Chloroquine, chloroquine]	–	–	–	9920	–	5	–	612–4893	10	48900	did not result in hyperacetylation	80	–
CC(=O)NCC(=O)O.CC(=O)NCC(=O)O.N=C(N)c1ccc(N=NNc2ccc(C(=N)N)cc2)cc1 [Diminazene aceturate, diminazene aceturate]	–	–	–	–	–	>617	–	–	–	–	–	–	IC50 (HEK293 cells; 48 h exposure, resazurin): > 37000 nM; IC50 ([1]; 427 bloodstream form, 48 h exposure): 60 nM
Cc1[nH]c2ccccc2c1CCNCc1ccc(/C=C/C(=O)NO)cc1 [Panobinostat, panobinostat]	–	~100	~100	1690	3280	–	10	–	10	70	did not increase acetylation	30	Hyperacetylation, anti-histone H3 lysine 9 antibody [5]: cause hyperacetylation; IC50 [6]: 940 nM; Hyperacetylation, anti-histone H3 N-terminus antibody [7]: did not increase acetylation; IC50 (P. falciparum): ~20 nM; IC50 (T. b. brucei): 1600 nM; Hyperacetylation, anti-(tetra) acetyl H4 antibody (words) ([4]; listed as panobinostat): did not result in hyperacetylation
N=C(N)c1ccc(OCCCCCOc2ccc(C(=N)N)cc2)cc1 [Pentamidine]	> 690	–	–	4	–	>173	–	–	–	–	–	–	–
COc1ccc(C[C@H](N)C(=O)N[C@H]2[C@@H](O)[C@H](n3cnc4c(N(C)C)ncnc43)O[C@@H]2CO)cc1 [Puromycin, puromycin]	–	–	–	–	–	–	–	–	–	–	–	–	IC50 at 48 h [8]: 797 nM
C/C=C1\NC(=O)[C@H]2CSSCC/C=C/[C@H](CC(=O)N[C@H](C(C)C)C(=O)N2)OC(=O)[C@H](C(C)C)NC1=O [Romidepsin, romidepsin]	< 5	48.3 ± 39.3	–	35	100	<1	180	<1	90	1	caused hyperacetylation	130	Fold increase in hyperacetylation, anti-histone H3 lysine 9 antibody ([5]; vs vehicle control): 5–6 fold; IC50 [6]: 640 nM; Selectivity for gametocytes compared to the mammalian cell line HepG2 [6]: > 10 fold; IC50 [2]: < 200 nM
CC(/C=C/C(=O)NO)=C\[C@@H](C)C(=O)c1ccc(N(C)C)cc1 [TSA, trichostatin A]	–	–	–	–	–	–	–	–	–	–	–	–	PfHDAC1 % inhibition at 1 μM (recombinant PfHDAC1; 1 μM): ~100% and 98.9 ± 1.5%; IC50 (late stage gametocytes): 70 nM; IC50 (early stage gametocytes): 90 nM
O=C(CCCCCCC(=O)Nc1ccccc1)NO [Vorinostat, suberoylanilide hydroxamic acid]	–	59.8 ± 12.7	~100	–	18700	–	–	–	–	–	–	–	IC50 (late stage gametocytes): 810 nM
